A short description of the data set: Toxicity liver stage against HepG2, at 10uM. Type of data set: cell-based. On the set-up: test concentration 10 uM, cell line HepG2-A16-CD81EGFP. The conditions noted are these: human, HepG2-A16-CD81EGFP cells; read-out: INHIBITION
The procedure, abridged: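 Uninfected HepG2-A16-CD81EGFP cells, 3 × 10^3 per well, 1536-well, plated on prespotted compound at 10 μM final, parasite-free screening media added to match infected plates; puromycin 10 μM positive, DMSO 0.5% negative; run in parallel with 48 h PbLuc assay at 37 °C, 5% CO2; viability by CellTiter-Glo luminescence, normalized to controls.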
With `CCOC(=O)c1cc2n(n1)CCCO2`, the cytotoxicity at 10 µM worked out at 3.86%.
As for `O=C(CSC1=NS(=O)(=O)c2cc(F)ccc2N1)Nc1ccc(Cl)c(Cl)c1`, the cytotoxicity at 10 µM came to 11.5%.
Regarding `COC(=O)CCC(=O)N1CCc2nc(C(=O)N3CCCCC3)sc2CC1`, the cytotoxicity at 10 µM came out at 15.4%.
Under `CCOCC1CN(C(=O)[C@H]2CCCO2)Cc2nnn(CC3CC3)c21` (some centres not stated) stands -1.99%; under `Cc1nc(-c2cnn(C)c2)nc2c1CN(C(=O)c1ccc[nH]1)CC2`, 13%.
Under `CCn1nnc2c1C(COCCN(C)C)CN(c1nncs1)C2` (configuration not stated) stands 1.52%.
With `O=S(=O)(C1CC1)N1CCC2(COCc3cnc(NCC4CC4)nc32)C1` (configuration not stated), the cytotoxicity at 10 µM was found to be 6.38%.
The same measure for `Cc1nc(C#N)c(N2CCC(c3nc(-c4ccccc4)no3)CC2)o1`: -7.41%; for `Cc1nc(NCc2ccccn2)c2c(n1)c(C)nn2C`: -1.02%; for `COc1cc2cc(C(=O)NCC(=O)O)n(C)c2c(OC)c1OC`: -77.3%.
On to `CCc1cc(=O)n(CC(=O)N2CCC(C)CC2)c(-c2ccccc2)n1`, for which the cytotoxicity at 10 µM is 10.8%.
Under `Cc1c(CNS(=O)(=O)c2cccc(COC(C)C)c2)cnn1C` stands 6.14%.
The same measure for `CN(C)c1ccc(C(=O)N2CCC(c3cc4ncccc4[nH]3)CC2)cc1`: -2.32%.
Under `CCCn1ncc(CN2C[C@@H]3CCCN3C[C@H]2Cc2ccccc2)c1C` stands -16.3%; under `Cc1ccc(C(=O)N2CCc3nc4c(C)csc4c(=O)n3CC2)cn1`, -7.33%; under `COCc1cc(O)nc(C2CCCN(Cc3cccc(OC)c3)C2)n1` (configuration not stated), 4.97%.
Turning to `CCOC(=O)CCN(Cc1cccnc1)C(=O)c1cc(Cl)c[nH]1`, the cytotoxicity at 10 µM is -1.24%.
The same measure for `CCN(CC)S(=O)(=O)CC(=O)N1CCc2ccc(C)cc21`: -5.77%; for `CN(C)C(=O)CCC[S+]([O-])Cc1cc(Cl)ccc1Cl` (configuration not stated): 12.5%.
The same measure for `CN(C)C(=O)CCC[S+]([O-])Cc1ccc(Cl)c(Cl)c1` (configuration not stated): 12.4%.
On to `CC(=O)NCC1CCN(Cc2nc(C3CC3)no2)CC1`, for which the cytotoxicity at 10 µM is -4.12%.
On to `Cc1nsc(N2CCN(Cc3cccc(F)c3)CC2)n1`, for which the cytotoxicity at 10 µM was 2.74%.
As to `CN(Cc1ccccc1CNC(=O)C1CNC(=O)N1)C1CCCCC1` (configuration not stated), the cytotoxicity at 10 µM is 5.09%.
The same measure for `Cn1cccc(NC(=O)NCCc2cccc(O)c2)c1=O`: -43.6%; for `CCc1ncnc(N2CCOCC2C2CC2)c1F` (configuration not stated): -6.62%.
Take `Cc1cccc(CSc2nnc(C)n2CC(N)=O)c1`: the cytotoxicity at 10 µM is -4.46%.
`C=C(C)CN1CCC(NC(=O)NCCc2cccc(C(N)=O)c2)CC1`: the cytotoxicity at 10 µM was found to be 11.4%.
The same measure for `CCOCC(=O)NC1(c2cccc(Cl)c2)CC1`: 3%.
Under `Cc1cccc(C2(NC(=O)CCCn3cncn3)CCCC2)c1` stands 15%.
Under `Cc1cc(=O)n2ncnc2n1CC(O)c1ccc(F)cc1F` (configuration not stated) stands -1.2%; under `CCNC(=O)N1CCC(NC(=O)NCCc2cc(F)cc(F)c2)C1` (configuration not stated), -43.4%.
Consider `CC(C)(C)c1nc(CN2CCCC2c2nnc3ccccn23)no1` (configuration not stated), for which the cytotoxicity at 10 µM is -1.99%.
Take `CC(C)C(=O)NCCNC(=O)C12CCC(=O)N1c1cc(Cl)ccc1S2` (configuration not stated): the cytotoxicity at 10 µM was determined as 15.3%.
Consider `CC(C)n1c2ccccc2c2c1cc(C(=O)O)n2C(=O)N(C)C`, for which the cytotoxicity at 10 µM is -94.3%.
Consider `Cc1csc(CN2C[C@@H]3CN(C)CCO[C@@H]3C2)n1`, for which the cytotoxicity at 10 µM is -105%.
The same measure for `O=C(CC1CC2(CCNCC2)c2ccccc21)NCC1CC1` (configuration not stated): -118%.
Turning to `CS(=O)(=O)NC[C@]12COC[C@H]1CN(C(=O)C1CC(F)(F)C1)C2`, the cytotoxicity at 10 µM was -95.5%.
Under `Cc1cc(N2CCC3(CCCN(CCO)C3=O)C2)nc2ccccc12` (configuration not stated) stands 3.69%; under `COCCC(=O)N1CCCC(CCC(=O)Nc2ccc(Cl)cc2)C1` (configuration not stated), 6.48%.
Regarding `COc1cccc2c(=O)n(C3CCNCC3)cnc12`, the cytotoxicity at 10 µM is -53.4%.
Under `Cc1cc2n(n1)CCN(c1nc(N(C)C)nc3c1CCNC3)C2` stands 0.94%.
Under `CCn1ccnc1CN(C)c1cc(N(C)C)ncn1` stands -42.1%; under `CCCn1ncc(CN(CCN(C)C)Cc2ccsc2)c1C`, 12.2%.
For the compound `CCCN1CCC(CC(=O)N2CC(C)(C)[C@@](C)(O)C2)CC1`, the cytotoxicity at 10 µM is 2.65%.
The same measure for `Cc1ncsc1CCN(C)Cc1ccc(CO)o1`: -15.3%; for `CCc1cc(N(C)Cc2noc(CC(C)C)n2)ncn1`: 7.18%; for `CCNC(=O)C1CCN(Cc2ccc(C(=O)Nc3nnc(C)s3)cc2)C1` (configuration not stated): -0.834%.
As for `Cc1cc(CN2CCCC(CNC(=O)Cn3cccn3)C2)oc1C` (configuration not stated), the cytotoxicity at 10 µM is 6.2%.
The same measure for `COc1ccc(CN(C)C2CSCCSC2)c2cccnc12`: 31.7%; for `COCCC1(C(=O)O)CCCN(Cc2cc3c(cc2C)OCO3)C1` (configuration not stated): -2.37%; for `CN1CCN(c2cnn(CCn3cccn3)c(=O)c2)CC1`: -47.4%.
For the compound `COc1ccc2c(c1)OCC(Cc1ccc(C)nc1N)C2` (configuration not stated), the cytotoxicity at 10 µM is -2.57%.
For the compound `c1cncc(NCCNC2CSCCSC2)c1`, the cytotoxicity at 10 µM came out at 15.8%.
Under `Cc1cc2c(c(-c3cncc(C(=O)N4CCCC4)n3)c1)OC(CN)C2` (configuration not stated) stands -45.7%; under `COCCN(C)C[C@@H]1CN(C(=O)c2ccc(=O)n(C)c2)C[C@@H]1CO`, -11.1%.
Under `CC(c1ccon1)N(C)C(=O)C1CCN(C(=O)C2CCC2)CC1` (configuration not stated) stands 7.13%; under `COc1cccc(Cl)c1C(C(=O)O)N(C)Cc1c(C)n[nH]c1C` (configuration not stated), -1.89%.
`COc1cccc(-c2nccnc2C2CCN(C(C)=O)CC2)c1`: the cytotoxicity at 10 µM is 1.47%.
For `CCN1CCN(c2ncc(-c3cc(C)no3)c(-c3ccc(C)s3)n2)CC1`, the cytotoxicity at 10 µM came to 2.44%.
Consider `CN(Cc1cccnc1)C1CCCN(Cc2noc(C3CC3)n2)C1` (configuration not stated), for which the cytotoxicity at 10 µM was -4.95%.
Take `c1ccc(-n2ncc(CNCC3CCCN3c3cccnn3)n2)cc1` (configuration not stated): the cytotoxicity at 10 µM is -6.71%.
For the compound `NC(=O)C1CN(C(=O)Nc2ccccc2-c2cccs2)CCO1` (configuration not stated), the cytotoxicity at 10 µM is -4.84%.
Take `CC(C)C(C(=O)N1CCC(Nc2cccnn2)CC1)n1cncn1` (configuration not stated): the cytotoxicity at 10 µM was -4.35%.
For the compound `CCC(C)S(=O)(=O)N1CCc2nc(C3CCNCC3)ncc2C1` (configuration not stated), the cytotoxicity at 10 µM was -10.7%.
Under `N#Cc1ccc(CN2CC3(CCCCN3c3cccnc3)CC2=O)cc1` (configuration not stated) stands 0.995%; under `COC1COC2(CCN(Cc3ccc4ccccc4n3)CC2)C1` (configuration not stated), 5.05%; under `N#Cc1cccc(CN2CC3(CCCCN3c3cccnc3)CC2=O)c1` (configuration not stated), -7.27%.
Consider `CS(=O)(=O)N1CCOCC2(CCN(Cc3ccc[nH]3)CC2)C1`, for which the cytotoxicity at 10 µM is -7.02%.
Under `CS(=O)(=O)N1CCOCC2(CN(Cc3ccc(F)cc3)CCO2)C1` (configuration not stated) stands 1.42%; under `c1cncc(-c2ccc3c(c2)CCC32CCN(Cc3nccs3)CC2)c1`, 36%; under `O=C1CCCN1CC1CN(CC2CCOCC2)Cc2nccn2C1` (configuration not stated), 1.65%.
For `O=C(NCCc1ccccc1)N1C[C@@H]2C[C@H](C(=O)N3CCCC3)[C@H](C1)O2`, the cytotoxicity at 10 µM turned out to be 6.95%.

For the origin of these results see ChEMBL document CHEMBL4513216, “Probing the Open Global Health Chemical Diversity Library for Multistage-Active Starting Points for Next-Generation Antimalarials” (ACS Infect Dis, 2020).
